*1 amine or outer side, *2 acyl side, *3 side chain or, on linkers, in order; H or OH if unused. Where a SMILES comes first, the peptide text is derived from it. [ ]: non-standard residue; d: D form. X1 = Cc1ccc2c(c1)CCN([*:1])[C@@H]2C(=O)[*:2]
What was measured:
Casp2 = biological target: T1, Casp2 (Homo sapiens, UniProt P42575); assay: fluorescence-based in vitro biochemical
T1 sequence (P42575 170-325 limits assumed): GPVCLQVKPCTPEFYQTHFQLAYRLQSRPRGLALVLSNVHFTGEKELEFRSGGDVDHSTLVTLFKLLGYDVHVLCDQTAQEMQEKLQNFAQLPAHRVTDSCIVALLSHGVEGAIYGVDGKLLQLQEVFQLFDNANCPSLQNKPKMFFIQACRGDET
T1 sequence (P42575 348-452 limits assumed): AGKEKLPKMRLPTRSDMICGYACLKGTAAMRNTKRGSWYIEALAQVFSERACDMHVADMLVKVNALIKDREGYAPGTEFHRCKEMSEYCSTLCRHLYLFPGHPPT

Casp3 = biological target: T2, Casp3 (Homo sapiens, UniProt P42574); assay: fluorescence-based in vitro biochemical; settings: for Casp2 Selectivity, Ki (Casp3) / Ki (Casp2): Table 1
T2 sequence (P42574 29-175 limits assumed): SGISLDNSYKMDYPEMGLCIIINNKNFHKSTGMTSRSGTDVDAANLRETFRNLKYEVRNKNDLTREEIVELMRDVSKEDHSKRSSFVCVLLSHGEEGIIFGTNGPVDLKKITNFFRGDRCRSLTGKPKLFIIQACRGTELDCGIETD
T2 sequence (P42574 176-277 limits assumed): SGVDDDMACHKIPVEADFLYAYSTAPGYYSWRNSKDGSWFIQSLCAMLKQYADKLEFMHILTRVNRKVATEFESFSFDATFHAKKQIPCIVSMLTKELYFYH

Casp1 = biological target: T3, Casp1 (Homo sapiens, UniProt P29466); assay: in vitro caspase panel assay, Casp1; type: biochemical
T3 sequence (P29466 120-297 limits assumed): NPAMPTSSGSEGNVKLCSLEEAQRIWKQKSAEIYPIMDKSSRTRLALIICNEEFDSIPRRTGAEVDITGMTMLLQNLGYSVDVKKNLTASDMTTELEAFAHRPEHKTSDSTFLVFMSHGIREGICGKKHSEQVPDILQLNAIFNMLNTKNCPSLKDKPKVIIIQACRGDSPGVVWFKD
T3 sequence (P29466 317-404 limits assumed): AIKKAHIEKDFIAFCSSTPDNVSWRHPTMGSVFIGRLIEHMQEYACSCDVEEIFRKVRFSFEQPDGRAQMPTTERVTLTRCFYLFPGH

Casp6 = biological target: T4, Casp6 (Homo sapiens, UniProt P55212); assay: in vitro caspase panel assay, Casp6; type: biochemical
T4 sequence (P55212 24-179 limits assumed): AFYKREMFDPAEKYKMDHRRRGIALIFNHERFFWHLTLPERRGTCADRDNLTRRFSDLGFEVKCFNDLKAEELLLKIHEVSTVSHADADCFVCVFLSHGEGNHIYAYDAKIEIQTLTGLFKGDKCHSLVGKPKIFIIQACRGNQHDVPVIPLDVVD
T4 sequence (P55212 194-293 limits assumed): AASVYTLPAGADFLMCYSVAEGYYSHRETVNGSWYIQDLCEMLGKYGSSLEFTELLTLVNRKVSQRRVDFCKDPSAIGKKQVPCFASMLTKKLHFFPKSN

Casp7 = biological target: T5, Casp7 (Homo sapiens, UniProt P55210); assay: in vitro caspase panel assay, Casp7; type: biochemical
T5 sequence (P55210 24-198 limits assumed): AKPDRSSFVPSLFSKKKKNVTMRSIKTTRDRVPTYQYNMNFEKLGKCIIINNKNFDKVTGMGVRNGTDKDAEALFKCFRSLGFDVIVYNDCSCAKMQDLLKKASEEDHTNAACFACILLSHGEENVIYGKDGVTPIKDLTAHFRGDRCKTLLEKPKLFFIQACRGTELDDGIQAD
T5 sequence (P55210 207-303 limits assumed): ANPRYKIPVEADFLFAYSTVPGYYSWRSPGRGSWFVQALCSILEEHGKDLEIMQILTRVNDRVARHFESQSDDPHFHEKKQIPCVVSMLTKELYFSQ

Casp9 = biological target: T6, Casp9 (Homo sapiens, UniProt P55211); assay: in vitro caspase panel assay, Casp9; type: biochemical
T6 sequence (P55211 1-315 limits assumed): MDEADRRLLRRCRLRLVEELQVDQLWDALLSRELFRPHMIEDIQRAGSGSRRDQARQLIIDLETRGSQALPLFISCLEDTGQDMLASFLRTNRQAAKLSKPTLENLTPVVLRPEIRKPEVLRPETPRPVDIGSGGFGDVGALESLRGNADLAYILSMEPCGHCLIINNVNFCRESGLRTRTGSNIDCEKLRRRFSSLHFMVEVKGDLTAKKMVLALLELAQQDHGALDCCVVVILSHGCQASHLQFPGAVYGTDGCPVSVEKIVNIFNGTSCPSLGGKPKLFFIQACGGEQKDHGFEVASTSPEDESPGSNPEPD
T6 sequence (P55211 331-416 limits assumed): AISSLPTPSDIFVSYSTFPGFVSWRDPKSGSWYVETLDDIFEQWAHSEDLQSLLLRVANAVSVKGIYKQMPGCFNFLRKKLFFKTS

Cathepsin B = Cathepsin B (Homo sapiens, UniProt P07858); assay: Cathepsin B inhibition; type: biochemical
Thrombin a = Thrombin a (Homo sapiens, UniProt P00734); assay: Thrombin a inhibition; type: biochemical
[1] = biological target: T7, Casp2-mediated cleavage of tau at D314 (Homo sapiens, UniProt P42575); assay: in vitro caspase-2-catalyzed tau cleavage assay; type: biochemical
T7 sequence (P42575 170-325 limits assumed): T1 sequence (P42575 170-325 limits assumed)
T7 sequence (P42575 348-452 limits assumed): T1 sequence (P42575 348-452 limits assumed)

[2] = tested on: cultured rat hippocampal neurons expressing P301S tau; type: cell-based; settings: 10 μM for 3 days, versus untreated wild-type and P301S tau neurons
Summary of the method: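 Primary hippocampal cultures from Sprague-Dawley rat pups at postnatal day 0 or 1. At 5–7 DIV, neurons were co-transfected with plasmids for DsRed (morphology label) and GFP-tagged wild-type or P301S tau. Test compound was added at 17–18 DIV for 3 days. Live neurons were imaged at 20–21 DIV.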

[3] = tested on: primary hippocampal neurons from transgenic mice overexpressing P301S tau; assay: mEPSC recording in primary hippocampal neurons from PS19; type: cell-based, mouse; settings: 10 μM, 3 days; for average frequency of mEPSCs: six groups

| Compound | Ki (Casp2) [µM] | Ki (Casp3) [µM] | Casp2 Selectivity, Ki (Casp3) / Ki (Casp2) (Casp3) | Ki (Casp1) [µM] | selectivity Casp2 versus Casp1 (Casp1) [fold] | Ki (Casp6) [µM] | selectivity Casp2 versus Casp6 (Casp6) [fold] | Ki (Casp7) [µM] | selectivity Casp2 versus Casp7 (Casp7) [fold] | Ki (Casp9) [µM] | selectivity Casp2 versus Casp9 (Casp9) [fold] | IC50 (Cathepsin B) [µM] | activity at cathepsin B (Cathepsin B) | IC50 (Thrombin a) [µM] | activity at thrombin (Thrombin a) | IC50 [1] [µM] | density of dendritic spines [2] | average amplitude of mEPSC responses, Tau −/+ versus Tau −/− neurons [3] | cumulative curve of mEPSC amplitudes, Tau −/+ compared with Tau −/− [3] | average frequency of mEPSCs [3] |
| --- | --- | --- | --- | --- | --- | --- | --- | --- | --- | --- | --- | --- | --- | --- | --- | --- | --- | --- | --- | --- |
| Cc1ccc2c(c1)CCN(C(=O)[C@@H](NC(=O)[C@H](CCCC(=O)O)NC(=O)[C@@H]1Cc3ccccc3N1)C(C)C)[C@@H]2C(=O)N[C@H](C#N)CC(=O)O [Compound 1, (S)-6-(((S)-1-((S)-1-(((S)-2-carboxy-1-cyanoethyl)carbamoyl)-6-methyl-3,4-dihydroisoquinolin-2(1H)-yl)-3-methyl-1-oxobutan-2-yl)amino)-5-((S)-indoline-2-carboxamido)-6-oxohexanoic acid] | 0.00759 | 0.933 | 123 | > 100 | > 2000 | > 100 | > 2000 | 15.8 | > 2000 | > 31.6 | > 2000 | 18.6 | weak activity | > 100 | weak activity | 2.02 | no significant differences | do not differ significantly | not significantly shifted | no significant differences |
| CC(=O)N[C@H](C(=O)N[C@@H](CC(=O)O)C(=O)N[C@H](C(=O)N1CCc2cc(C)ccc2[C@H]1C(=O)N[C@H](C=O)CC(=O)O)C(C)C)C(C)C [Compound 2b, (S)-3-((S)-2-acetamido-3-methylbutanamido)-4-(((S)-1-((S)-1-(((S)-1-carboxy-3-oxopropan-2-yl)carbamoyl)-6-methyl-3,4-dihydroisoquinolin-2(1H)-yl)-3-methyl-1-oxobutan-2-yl)amino)-4-oxobutanoic acid] (Ac-VDV[X1]D-aldehyde) | – | – | 70 | 2.75 | – | > 100 | – | > 31.6 | – | > 31.6 | – | 38 | – | – | – | – | – | – | shifted to the left but less markedly | no significant differences |
